The text below walks through data of ChEMBL document CHEMBL3526062, “Role of human UDP-glucuronosyltransferases in the biotransformation of the triazoloacridinone and imidazoacridinone antitumor agents C-1305 and C-1311: highly selective substrates for UGT1A10” (Drug Metab Dispos, 2012).

Usually Km stands for the concentration of substrate that gives half-maximal velocity. What is called Vmax is the top rate of the reaction or transport when substrate is in excess.

Common to all, as to assay type: ADME
In data set [1] the test system is CN(C)CCCNc1ccc2nnn3c4ccc(O)cc4c(=O)c1c23. The data set is described as follows: (§1) Activity of human recombinant UGT1A10 D396A mutant expressed in baculovirus-infected Sf9 cells assessed as enzyme-mediated glucuronidation after 60 mins by Michaelis-Menten equation in presence of 3 mM UDP-GlcUA. The essentials: (§2)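 Membrane fractions (5 μg) holding wild-type or point-mutant UGT1A10 incubated with increasing substrate concentrations and 3 mM UDP-GlcUA, 60 min, 37°C; products by HPLC. Kinetic constants from curve fits of three determinations; Km in μM, Vmax in nmol/mg protein/min.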

Data set [2] has as its system CCN(CC)CCNc1ccc2ncn3c4ccc(O)cc4c(=O)c1c23. Described as §1. The gist of the method: as §2
The test system of data set [3] is CN(C)CCCNc1ccc2nnn3c4ccc(O)cc4c(=O)c1c23. In words: (§3) Activity of human recombinant UGT1A10 V92A mutant expressed in baculovirus-infected Sf9 cells assessed as enzyme-mediated glucuronidation after 60 mins by Michaelis-Menten equation in presence of 3 mM UDP-GlcUA. The gist of the method: as §2
Data set [4] relates to CCN(CC)CCNc1ccc2ncn3c4ccc(O)cc4c(=O)c1c23. Described as §3. The gist of the method: as §2
Substrate in data set [5]: CCN(CC)CCNc1ccc2ncn3c4ccc(O)cc4c(=O)c1c23
In words: (§4) Activity of human recombinant UGT1A1 expressed in baculovirus-infected Sf9 cells assessed as enzyme-mediated glucuronidation after 60 mins by Michaelis-Menten equation in presence of 3 mM UDP-GlcUA. The essentials: (§5)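 Recombinant UGT membrane protein (5 μg; His-tagged UGT1A levels normalized by anti-His Western blot) or single-donor microsomes (20 μg) incubated with substrate 5–1000 μM and 3 mM UDP-GlcUA in […] pH 7.4, 5 mM MgCl2, 5 mM saccharolactone, 2% DMSO, 60 min, 37°C. Ethanol stop, centrifuged, HPLC-UV. Initial velocities fitted to Michaelis-Menten, Hill or substrate-inhibition models; three determinations.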

Substrate in data set [6]: CN(C)CCCNc1ccc2nnn3c4ccc(O)cc4c(=O)c1c23
The data set is described as §4. The essentials:
as §5

Substrate in data set [7]: CCN(CC)CCNc1ccc2ncn3c4ccc(O)cc4c(=O)c1c23
In words: (§6) Activity of human recombinant UGT1A10 expressed in baculovirus-infected Sf9 cells assessed as enzyme-mediated glucuronidation after 60 mins by Michaelis-Menten equation in presence of 3 mM UDP-GlcUA. The gist of the method:
as §5

Substrate in data set [8]: CN(C)CCCNc1ccc2nnn3c4ccc(O)cc4c(=O)c1c23
Described as §6. The essentials:
as §5

Substrate in data set [9]: CCN(CC)CCNc1ccc2ncn3c4ccc(O)cc4c(=O)c1c23
The data set is described as follows: (§7) Activity of human recombinant UGT1A9 expressed in baculovirus-infected Sf9 cells assessed as enzyme-mediated glucuronidation after 60 mins by Michaelis-Menten equation in presence of 3 mM UDP-GlcUA. The gist of the method:
as §5

Substrate in data set [10]: CN(C)CCCNc1ccc2nnn3c4ccc(O)cc4c(=O)c1c23
The data set is described as §7. The essentials: as §5

Substrate in data set [11]: CN(C)CCCNc1ccc2nnn3c4ccc(O)cc4c(=O)c1c23
In words: Activity of human recombinant UGT1A7 expressed in baculovirus-infected Sf9 cells assessed as enzyme-mediated glucuronidation after 60 mins by Michaelis-Menten equation in presence of 3 mM UDP-GlcUA.

As to “UDP-glucuronosyltransferase 1A10 (Homo sapiens; D396A)”, in data set [1], the Km amounted to 47.6 µM and the Vmax is 0.00199 µmol/min. In data set [2], the Michaelis-Menten constant (Km) is 75.4 µM and the maximum rate (Vmax) was determined as 0.00078 µmol/min.
In the case of “UDP-glucuronosyltransferase 1A10 (Homo sapiens; V92A)”, in data set [3], the Km turned out to be 64.7 µM and the Vmax is 0.00073 µmol/min. In addition, in [4], the Km stood at 40.7 µM and the Vmax was 0.00025 µmol/min.

B1: UDP-glucuronosyltransferase 1A1 (Homo sapiens) (protein)
chain: MAVESQGGRPLVLGLLLCVLGPVVSHAGKILLIPVDGSHWLSMLGAIQQLQQRGHEIVVLAPDASLYIRDGAFYTLKTYPVPFQREDVKESFVSLGHNVFENDSFLQRVIKTYKKIKKDSAMLLSGCSHLLHNKELMASLAESSFDVMLTDPFLPCSPIVAQYLSLPTVFFLHALPCSLEFEATQCPNPFSYVPRPLSSHSDHMTFLQRVKNMLIAFSQNFLCDVVYSPYATLASEFLQREVTVQDLLSSASVWLFRSDFVKDYPRPIMPNMVFVGGINCLHQNPLSQEFEAYINASGEHGIVVFSLGSMVSEIPEKKAMAIADALGKIPQTVLWRYTGTRPSNLANNTILVKWLPQNDLLGHPMTRAFITHAGSHGVYESICNGVPMVMMPLFGDQMDNAKRMETKGAGVTLNVLEMTSEDLENALKAVINDKSYKENIMRLSSLHKDRPVEPLDLAVFWVEFVMRHKGAPHLRPAAHDLTWYQYHSLDVIGFLLAVVLTVAFITFKCCAYGYRKCLGKKGRVKKAHKSKTH
Consider B1, for which, in data set [5], the Km turned out to be 28.9 µM and the maximal velocity (Vmax) was 0.000115 µmol/min. Moreover, in data set [6], the Km is 149 µM and the maximum rate (Vmax) stood at 0.000262 µmol/min.

B2: UDP-glucuronosyltransferase 1A10 (Homo sapiens) (protein)
chain: MARAGWTSPVPLCVCLLLTCGFAEAGKLLVVPMDGSHWFTMQSVVEKLILRGHEVVVVMPEVSWQLERSLNCTVKTYSTSYTLEDQNREFMVFAHAQWKAQAQSIFSLLMSSSSGFLDLFFSHCRSLFNDRKLVEYLKESSFDAVFLDPFDTCGLIVAKYFSLPSVVFTRGIFCHHLEEGAQCPAPLSYVPNDLLGFSDAMTFKERVWNHIVHLEDHLFCQYLFRNALEIASEILQTPVTAYDLYSHTSIWLLRTDFVLDYPKPVMPNMIFIGGINCHQGKPLPMEFEAYINASGEHGIVVFSLGSMVSEIPEKKAMAIADALGKIPQTVLWRYTGTRPSNLANNTILVKWLPQNDLLGHPMTRAFITHAGSHGVYESICNGVPMVMMPLFGDQMDNAKRMETKGAGVTLNVLEMTSEDLENALKAVINDKSYKENIMRLSSLHKDRPVEPLDLAVFWVEFVMRHKGAPHLRPAAHDLTWYQYHSLDVIGFLLAVVLTVAFITFKCCAYGYRKCLGKKGRVKKAHKSKTH
On to B2, for which the Michaelis-Menten constant (Km) in [7] was found to be 70.6 µM; in [8], 94.1 µM. In addition, the results for the maximum rate (Vmax) in data set [7] and in [8] were 0.000624 µmol/min and 0.00256 µmol/min, respectively.

B3: UDP-glucuronosyltransferase 1A9 (Homo sapiens) (protein)
chain: MACTGWTSPLPLCVCLLLTCGFAEAGKLLVVPMDGSHWFTMRSVVEKLILRGHEVVVVMPEVSWQLGRSLNCTVKTYSTSYTLEDLDREFKAFAHAQWKAQVRSIYSLLMGSYNDIFDLFFSNCRSLFKDKKLVEYLKESSFDAVFLDPFDNCGLIVAKYFSLPSVVFARGILCHYLEEGAQCPAPLSYVPRILLGFSDAMTFKERVRNHIMHLEEHLLCHRFFKNALEIASEILQTPVTEYDLYSHTSIWLLRTDFVLDYPKPVMPNMIFIGGINCHQGKPLPMEFEAYINASGEHGIVVFSLGSMVSEIPEKKAMAIADALGKIPQTVLWRYTGTRPSNLANNTILVKWLPQNDLLGHPMTRAFITHAGSHGVYESICNGVPMVMMPLFGDQMDNAKRMETKGAGVTLNVLEMTSEDLENALKAVINDKSYKENIMRLSSLHKDRPVEPLDLAVFWVEFVMRHKGAPHLRPAAHDLTWYQYHSLDVIGFLLAVVLTVAFITFKCCAYGYRKCLGKKGRVKKAHKSKTH
With B3, in data set [9], the Michaelis-Menten constant (Km) worked out at 63.3 µM and the Vmax was determined as 0.000206 µmol/min. Besides, in data set [10], the Km amounted to 54.6 µM and the maximal velocity (Vmax) was found to be 0.000201 µmol/min.

B4: UDP-glucuronosyltransferase 1A7 (Homo sapiens) (protein)
chain: MARAGWTGLLPLYVCLLLTCGFAKAGKLLVVPMDGSHWFTMQSVVEKLILRGHEVVVVMPEVSWQLGRSLNCTVKTYSTSYTLEDQDREFMVFADARWTAPLRSAFSLLTSSSNGIFDLFFSNCRSLFNDRKLVEYLKESCFDAVFLDPFDACGLIVAKYFSLPSVVFARGIFCHYLEEGAQCPAPLSYVPRLLLGFSDAMTFKERVWNHIMHLEEHLFCPYFFKNVLEIASEILQTPVTAYDLYSHTSIWLLRTDFVLEYPKPVMPNMIFIGGINCHQGKPVPMEFEAYINASGEHGIVVFSLGSMVSEIPEKKAMAIADALGKIPQTVLWRYTGTRPSNLANNTILVKWLPQNDLLGHPMTRAFITHAGSHGVYESICNGVPMVMMPLFGDQMDNAKRMETKGAGVTLNVLEMTSEDLENALKAVINDKSYKENIMRLSSLHKDRPVEPLDLAVFWVEFVMRHKGAPHLRPAAHDLTWYQYHSLDVIGFLLAVVLTVAFITFKCCAYGYRKCLGKKGRVKKAHKSKTH
Turning to B4, in [11], the Km came out at 29.3 µM and the Vmax came to 0.000306 µmol/min.
